Measurements taken from ChEMBL document CHEMBL4334541, “Nicotinamide Phosphoribosyltransferase (NAMPT) Is a New Target of Antitumor Agent Chidamide” (ACS Med Chem Lett, 2020).
pIC50: −log10 of the molar value. Calls of active or inactive are those of the source. The rule behind the calls is not given here.

Legend:
[1] = target: T1, Nicotinamide phosphoribosyltransferase (Homo sapiens, UniProt P43490); experiment: Inhibition of NAMPT in human HCT116 cells assessed as decrease in cellular NAD+ level after 24 hrs by MTT assay; assay type: cell-based
Summary of the method: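 Relative cellular NAD+ level in HCT116 cells after 24 h exposure to a range of compound concentrations, compared qualitatively with an untreated control.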
Target sequence in this assay (P43490 whole entry, looked up): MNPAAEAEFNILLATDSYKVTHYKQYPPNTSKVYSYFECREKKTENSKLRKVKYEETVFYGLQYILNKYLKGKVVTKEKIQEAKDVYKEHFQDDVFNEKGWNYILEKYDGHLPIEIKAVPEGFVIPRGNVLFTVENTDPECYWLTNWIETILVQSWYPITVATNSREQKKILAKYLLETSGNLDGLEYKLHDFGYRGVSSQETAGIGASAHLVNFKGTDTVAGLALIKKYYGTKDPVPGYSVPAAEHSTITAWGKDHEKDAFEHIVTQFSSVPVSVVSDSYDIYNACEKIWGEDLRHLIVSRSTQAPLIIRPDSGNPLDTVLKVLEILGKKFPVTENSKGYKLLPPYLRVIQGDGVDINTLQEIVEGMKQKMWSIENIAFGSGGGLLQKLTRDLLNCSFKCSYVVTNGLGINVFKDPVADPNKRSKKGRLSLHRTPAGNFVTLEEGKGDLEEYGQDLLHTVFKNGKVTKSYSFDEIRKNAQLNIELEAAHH

K562 [2] = experiment: Antiproliferative activity against human K562 cells NAMPT deficient assessed as reduction in cell viability after 72 hrs by CCK8 assay; assay type: functional, cell-based; conditions: K562, 72 h
Summary of the method: (§1)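 NAMPT-deficient cells were generated by siRNA knockdown of NAMPT before cytotoxicity testing.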

K562 [3] = experiment: Antiproliferative activity against human K562 cells assessed as reduction in cell viability after 72 hrs by CCK8 assay; assay type: functional, cell-based; conditions: K562, 72 h
[4] = target: T1, Nicotinamide phosphoribosyltransferase; experiment: Inhibition of NAMPT in human HL60 cells assessed as decrease in cellular NAD+ level after 24 hrs in presence of NMN by MTT assay; assay type: cell-based
Summary of the method: (§2)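 Rescue test in HCT116, K562, HL60 and HEL cells, with NMN supplemented at 10 μM alongside compound treatment.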
Target sequence in this assay (P43490 whole entry, looked up): as above

HL-60 [5] = experiment: Antiproliferative activity against human HL60 cells NAMPT deficient assessed as reduction in cell viability after 72 hrs by CCK8 assay; assay type: functional, cell-based; conditions: HL-60, 72 h; summary of the method: as §1
HEL [6] = experiment: Antiproliferative activity against human HEL cells NAMPT deficient assessed as reduction in cell viability after 72 hrs by CCK8 assay; assay type: functional, cell-based; summary of the method: as §1
[7] = target: T1, Nicotinamide phosphoribosyltransferase; experiment: Inhibition of NAMPT in human K562 cells assessed as decrease in cellular NAD+ level after 24 hrs in presence of NMN by MTT assay; assay type: cell-based; summary of the method: as §2
Target sequence in this assay (P43490 whole entry, looked up): as above

[8] = target: T1, Nicotinamide phosphoribosyltransferase; experiment: Inhibition of human NAMPT using NAM and PRPP as substrates incubated for 90 mins in presence of NMNAT by fluorometric method
Target sequence in this assay (P43490 whole entry): as the sequence (P43490 whole entry, looked up) above

[9] = target: T1, Nicotinamide phosphoribosyltransferase; experiment: Inhibition of NAMPT in human HEL cells assessed as decrease in cellular NAD+ level after 24 hrs in presence of NMN by MTT assay; assay type: cell-based; summary of the method: as §2
Target sequence in this assay (P43490 whole entry, looked up): as above

HEL [10] = experiment: Antiproliferative activity against human HEL cells assessed as reduction in cell viability after 72 hrs by CCK8 assay; assay type: functional, cell-based
HL-60 [11] = experiment: Antiproliferative activity against human HL60 cells assessed as reduction in cell viability after 72 hrs by CCK8 assay; assay type: functional, cell-based; conditions: HL-60, 72 h
[12] = target: T1, Nicotinamide phosphoribosyltransferase; experiment: Inhibition of NAMPT in human HL60 cells assessed as decrease in cellular NAD+ level after 24 hrs in presence of NA by MTT assay; assay type: cell-based
Summary of the method: (§3)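 Rescue test in HCT116, K562, HL60 and HEL cells, with NA supplemented at 4 μM alongside compound treatment.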
Target sequence in this assay (P43490 whole entry, looked up): as above

HCT-116 [13] = experiment: Antiproliferative activity against human HCT116 cells assessed as reduction in cell viability after 72 hrs by CCK8 assay; assay type: functional, cell-based; conditions: HCT-116, 72 h
[14] = target: T1, Nicotinamide phosphoribosyltransferase; experiment: Inhibition of NAMPT in human HCT116 cells assessed as decrease in cellular NAD+ level after 24 hrs in presence of NA by MTT assay; assay type: cell-based; summary of the method: as §3
Target sequence in this assay (P43490 whole entry, looked up): as above

HCT-116 [15] = experiment: Antiproliferative activity against human HCT116 cells NAMPT deficient assessed as reduction in cell viability after 72 hrs by CCK8 assay; assay type: functional, cell-based; conditions: HCT-116, 72 h; summary of the method: as §1
[16] = target: T1, Nicotinamide phosphoribosyltransferase; experiment: Inhibition of NAMPT in human HEL cells assessed as decrease in cellular NAD+ level after 24 hrs in presence of NA by MTT assay; assay type: cell-based; summary of the method: as §3
[17] = target: T1, Nicotinamide phosphoribosyltransferase; experiment: Inhibition of NAMPT in human HCT116 cells assessed as decrease in cellular NAD+ level after 24 hrs in presence of NMN by MTT assay; assay type: cell-based; summary of the method: as §2
[18] = target: T1, Nicotinamide phosphoribosyltransferase; experiment: Inhibition of NAMPT in human K562 cells assessed as decrease in cellular NAD+ level after 24 hrs in presence of NA by MTT assay; assay type: cell-based; summary of the method: as §3

Compound: Nc1cc(F)ccc1NC(=O)c1ccc(CNC(=O)/C=C/c2cccnc2)cc1 [TUCIDINOSTAT]
- inhibition [1]: Active
- pIC50 (K562 [2]): 5.62
- pIC50 (K562 [3]): 6.49
- inhibition [4]: inactive
- pIC50 (HL-60 [5]): 5.49
- pIC50 (HEL [6]): 5.74
- inhibition [7]: inactive
- pIC50 [8]: 5.68
- inhibition [9]: inactive
- pIC50 (HEL [10]): 7.89
- pIC50 (HL-60 [11]): 8.66
- inhibition [12]: inactive
- pIC50 (HCT-116 [13]): 6.47
- inhibition [14]: inactive
- pIC50 (HCT-116 [15]): < 4.70
- inhibition [16]: inactive
- inhibition [17]: inactive
- inhibition [18]: inactive
